# Source: PMC2831464 (Clinical cancer research : an official journal of the …, 2010)
# Entries after “also recorded” stand apart in the source; their conditions may differ.
# Experiment: Phase I dose escalation: dose limiting toxicities, MTD and CTCAE 3.0 toxicities
# Assay type: in vivo, human
# Outline: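 Adults (>18 y) had refractory solid tumors, ECOG ≤2 and adequate marrow, hepatic and renal function. Test compound in 5% dextrose (0.05–0.5 mg/mL) was given as a 1-h IV infusion daily × 5 every 21 days, within 4 h of reconstitution. Premedication was oral dexamethasone, ondansetron, loratadine, famotidine and diphenhydramine. […] DLTs were assessed in cycle 1 by CTCAE v3.0. MTD was the level below that giving DLT in ≥2 patients.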
# [1] = CTCAE related toxicities, Blood/bone marrow
# [2] = CTCAE related toxicities, Cardiac general
# [3] = CTCAE related toxicities, Constitutional symptoms
# [4] = CTCAE related toxicities, Dermatology/skin
# [5] = CTCAE related toxicities, Gastrointestinal
smiles,measurement,setting,value
"CC[C@@]1(O)C(=O)OCc2c1cc1n(c2=O)Cc2c-1nc1ccc(O)cc1c2[Si](C)(C)C(C)(C)C [AR-67, 7-t-butyldimethylsilyl-10-hydroxycamptothecin]",Common Grade 3 and 4 toxicities: anemia,"26 patients, all dosage levels",11.5%
same,Common Grade 3 and 4 toxicities: fatigue,"26 patients, all dosage levels",15.4%
same,Common Grade 3 and 4 toxicities: leukopenia (leukocytopenia),"26 patients, all dosage levels",23%
same,Common Grade 3 and 4 toxicities: neutropenia,"26 patients, all dosage levels",11.5%
same,Common Grade 3 and 4 toxicities: thrombocytopenia,"26 patients, all dosage levels",15.4%
same,Diarrhea,"26 patients, all dosage levels",No diarrhea; also recorded: none of the patients experienced
same,Infusion related allergic (hypersensitivity) reactions,"26 patients, premedicated, cremophor-ethanol formulation",none of the patients experienced; also recorded: no patients exhibited hypersensitivity reactions
same,"Hemoglobin, Grade 1",[1],8
same,"Hemoglobin, Grade 2",[1],12
same,"Hemoglobin, Grade 3",[1],6
same,"Hemoglobin, Grade 4",[1],0
same,"Hemoglobin, Total",[1],26
same,"Leukocytes (total WBC), Grade 1",[1],18
same,"Leukocytes (total WBC), Grade 2",[1],15
same,"Leukocytes (total WBC), Grade 3",[1],8
same,"Leukocytes (total WBC), Grade 4",[1],0
same,"Leukocytes (total WBC), Total",[1],41
same,"Monocytopenia, Grade 1",[1],0
same,"Monocytopenia, Grade 2",[1],0
same,"Monocytopenia, Grade 3",[1],0
same,"Monocytopenia, Grade 4",[1],1
same,"Monocytopenia, Total",[1],1
same,"Neutrophils/granulocytes (ANC/AGC), Grade 1",[1],3
same,"Neutrophils/granulocytes (ANC/AGC), Grade 2",[1],10
same,"Neutrophils/granulocytes (ANC/AGC), Grade 3",[1],5
same,"Neutrophils/granulocytes (ANC/AGC), Grade 4",[1],1
same,"Neutrophils/granulocytes (ANC/AGC), Total",[1],19
same,"Platelets, Grade 2",[1],8
same,"Platelets, Grade 3",[1],9
same,"Hypotension, Grade 1",[2],0
same,"Hypotension, Grade 2",[2],1
same,"Hypotension, Grade 3",[2],0
same,"Hypotension, Grade 4",[2],0
same,"Hypotension, Total",[2],1
same,"Fatigue (asthenia, lethargy, malaise), Grade 1",[3],4
same,"Fatigue (asthenia, lethargy, malaise), Grade 3",[3],8
same,"Fatigue (asthenia, lethargy, malaise), Grade 4",[3],0
same,"Fatigue (asthenia, lethargy, malaise), Total",[3],26
same,"Fever (in the absence of neutropenia), Grade 1",[3],0
same,"Fever (in the absence of neutropenia), Grade 2",[3],1
same,"Fever (in the absence of neutropenia), Grade 3",[3],0
same,"Fever (in the absence of neutropenia), Grade 4",[3],0
same,"Fever (in the absence of neutropenia), Total",[3],1
same,"Insomnia, Grade 1",[3],2
same,"Insomnia, Grade 2",[3],5
same,"Insomnia, Grade 3",[3],0
same,"Insomnia, Grade 4",[3],0
same,"Insomnia, Total",[3],7
same,"Weight loss, Grade 1",[3],2
same,"Weight loss, Grade 2",[3],0
same,"Weight loss, Grade 3",[3],0
same,"Weight loss, Grade 4",[3],0
same,"Weight loss, Total",[3],2
same,"Nail changes, Grade 1",[4],1
same,"Nail changes, Grade 2",[4],0
same,"Nail changes, Grade 3",[4],0
same,"Nail changes, Grade 4",[4],0
same,"Nail changes, Total",[4],1
same,"Pruritus/itching/Dry skin/Flushing, Grade 2",[4],0
same,"Pruritus/itching/Dry skin/Flushing, Grade 3",[4],0
same,"Pruritus/itching/Dry skin/Flushing, Grade 4",[4],0
same,"Pruritus/itching/Dry skin/Flushing, Total",[4],7
same,"Rash/desquamation, Grade 1",[4],2
same,"Rash/desquamation, Grade 2",[4],1
same,"Rash/desquamation, Grade 3",[4],0
same,"Rash/desquamation, Grade 4",[4],0
same,"Rash/desquamation, Total",[4],3
same,"Anorexia/Taste Alteration, Grade 1",[5],4
same,"Anorexia/Taste Alteration, Grade 3",[5],1
same,"Anorexia/Taste Alteration, Grade 4",[5],0
same,"Anorexia/Taste Alteration, Total",[5],12
same,"Constipation/Dehydration, Grade 1",[5],6
same,"Constipation/Dehydration, Grade 2",[5],8
same,"Constipation/Dehydration, Grade 3",[5],0
same,"Constipation/Dehydration, Grade 4",[5],0
same,"Mucositis/stomatitis, Grade 1",[5],2
same,"Mucositis/stomatitis, Grade 2",[5],0
same,"Mucositis/stomatitis, Grade 3",[5],0
same,"Mucositis/stomatitis, Grade 4",[5],0
